Experimental data as given in ChEMBL document CHEMBL1145889, “Potent and selective inhibitors of platelet-derived growth factor receptor phosphorylation. 3. Replacement of quinazoline moiety and improvement of metabolic polymorphism of 4-[4-(N-substituted (thio)carbamoyl)-1-piperazinyl]-6,7-dimethoxyquinazoline derivatives” (J Med Chem, 2003).
Values belong to the molecule of their own block, whether it stands above or below them.

What was measured:
Assay type in all cases: ADME, organism-based
[1] = Pharmacokinetic parameter (AUC) was determined after administering 1 mg/kg of compound intravenously in rat no.3 belonging to phenotype EM (extensive metabolizer); parameters: dose 1 mg/kg, route intravenous; conditions: in vivo, iv
Summary of the method: (§1)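 Male Sprague–Dawley rats (nos. 1–4) were dosed intravenously at 1 mg/kg. Plasma drug concentration was measured by HPLC. Parameters were derived by model-independent analysis. Rats were classed as extensive or poor metabolizers from their plasma profiles.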

[2] = Plasma clearance was determined after administering 1 mg/kg of compound intravenously in rat no.1 belonging to phenotype EM (extensive metabolizer); parameters: dose 1 mg/kg, route intravenous; conditions: iv; summary of the method: as §1
[3] = Plasma clearance was determined after administering 1 mg/kg of compound intravenously in rat no.2 belonging to phenotype EM (extensive metabolizer); parameters: dose 1 mg/kg, route intravenous; conditions: iv; summary of the method: as §1
[4] = Plasma clearance was determined after administering 1 mg/kg of compound intravenously in rat no.3 belonging to phenotype EM (extensive metabolizer); parameters: dose 1 mg/kg, route intravenous; conditions: iv; summary of the method: as §1
[5] = Plasma clearance was determined after administering 1 mg/kg of compound intravenously in rat no.4 belonging to phenotype PM (poor metabolizer); parameters: dose 1 mg/kg, route intravenous; conditions: iv; summary of the method: as §1
[6] = Mean residence time after oral administration of 30 mg/kg of compound in rat no.5 belonging to phenotype PM (poor metabolizer); parameters: dose 30 mg/kg, route oral; conditions: in vivo
Summary of the method: (§2)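 Male Sprague–Dawley rats (nos. 5–7) were given 30 mg/kg orally. Plasma concentration was determined by HPLC. Tmax, T1/2, MRT, Cmax and AUC came from model-independent analysis. Extensive and poor metabolizers were assigned from the concentration–time profiles.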

[7] = Mean residence time after oral administration of 30 mg/kg of compound in rat no.6 belonging to phenotype EM (extensive metabolizer); parameters: dose 30 mg/kg, route oral; conditions: in vivo; summary of the method: as §2
[8] = Mean residence time after oral administration of 30 mg/kg of compound in rat no.7 belonging to phenotype PM (poor metabolizer); parameters: dose 30 mg/kg, route oral; conditions: in vivo; summary of the method: as §2
[9] = Mean residence time of intravenously administered compound (1 mg/kg) in rat no.1 belonging to phenotype EM (extensive metabolizer); conditions: in vivo, iv; summary of the method: as §1
[10] = Mean residence time of intravenously administered compound (1 mg/kg) in rat no.2 belonging to phenotype EM (extensive metabolizer); conditions: in vivo, iv; summary of the method: as §1
[11] = Mean residence time of intravenously administered compound (1 mg/kg) in rat no.3 belonging to phenotype EM (extensive metabolizer); conditions: in vivo, iv; summary of the method: as §1
[12] = Mean residence time of intravenously administered compound (1 mg/kg) in rat no.4 belonging to phenotype PM (poor metabolizer); conditions: in vivo, iv; summary of the method: as §1
[13] = Volume of distribution at steady state was determined after administering 1 mg/kg of compound intravenously in rat no.1 belonging to phenotype EM (extensive metabolizer); parameters: dose 1 mg/kg, route intravenous; conditions: in vivo, iv, read-out: Vdss; summary of the method: as §1
[14] = Volume of distribution at steady state was determined after administering 1 mg/kg of compound intravenously in rat no.2 belonging to phenotype EM (extensive metabolizer); parameters: dose 1 mg/kg, route intravenous; conditions: in vivo, iv, read-out: Vdss; summary of the method: as §1
[15] = Volume of distribution at steady state was determined after administering 1 mg/kg of compound intravenously in rat no.3 belonging to phenotype EM (extensive metabolizer); parameters: dose 1 mg/kg, route intravenous; conditions: in vivo, iv, read-out: Vdss; summary of the method: as §1
[16] = Volume of distribution at steady state was determined after administering 1 mg/kg of compound intravenously in rat no.4 belonging to phenotype PM (poor metabolizer); parameters: dose 1 mg/kg, route intravenous; conditions: in vivo, iv, read-out: Vdss; summary of the method: as §1
[17] = Half-life period of intravenously administered compound (1 mg/kg) in rat no.1 belonging to phenotype EM (extensive metabolizer); conditions: in vivo, iv, read-out: T1/2 beta (converted); summary of the method: as §1
[18] = Maximum plasma concentration was determined after administering 30 mg/kg of compound orally in rat no.5 belonging to phenotype PM (poor metabolizer); parameters: dose 30 mg/kg, route oral; conditions: po; summary of the method: as §2
[19] = Maximum plasma concentration was determined after administering 30 mg/kg of compound orally in rat no.6 belonging to phenotype EM (extensive metabolizer); parameters: dose 30 mg/kg, route oral; conditions: po; summary of the method: as §2
[20] = Half-life period of orally administered compound (30 mg/kg) in rat no.5 belonging to phenotype PM (poor metabolizer); conditions: in vivo, po; summary of the method: as §2
[21] = Half-life period of orally administered compound (30 mg/kg) in rat no.6 belonging to phenotype EM (extensive metabolizer); conditions: in vivo, po; summary of the method: as §2
[22] = Half-life period of orally administered compound (30 mg/kg) in rat no.7 belonging to phenotype PM (poor metabolizer); conditions: in vivo, po; summary of the method: as §2
[23] = Maximum plasma concentration was determined after administering 30 mg/kg of compound orally n rat no.7 belonging to phenotype PM (poor metabolizer); parameters: dose 30 mg/kg, route oral; conditions: po; summary of the method: as §2
[24] = Pharmacokinetic parameter (AUC) was determined after administering 1 mg/kg of compound intravenously in rat no.1 belonging to phenotype EM (extensive metabolizer); parameters: dose 1 mg/kg, route intravenous; conditions: in vivo, iv; summary of the method: as §1
[25] = Pharmacokinetic parameter (AUC) was determined after administering 1 mg/kg of compound intravenously in rat no.4 belonging to phenotype PM (poor metabolizer); parameters: dose 1 mg/kg, route intravenous; conditions: in vivo, iv; summary of the method: as §1
[26] = Pharmacokinetic parameter (AUC) was determined after administering 30 mg/kg of compound orally in rat no.6 belonging to phenotype EM (extensive metabolizer); parameters: dose 30 mg/kg, route oral; conditions: in vivo, po; summary of the method: as §2
[27] = Pharmacokinetic parameter (AUC) was determined after administering 30 mg/kg of compound orally in rat no.7 belonging to phenotype PM (poor metabolizer); parameters: dose 30 mg/kg, route oral; conditions: in vivo, po; summary of the method: as §2
[28] = Half-life period of intravenously administered compound (1 mg/kg) in rat no.2 belonging to phenotype EM (extensive metabolizer); conditions: in vivo, iv, read-out: T1/2 beta (converted); summary of the method: as §1
[29] = Half-life period of intravenously administered compound (1 mg/kg) in rat no.3 belonging to phenotype EM (extensive metabolizer); conditions: in vivo, iv, read-out: T1/2 beta (converted); summary of the method: as §1
[30] = Half-life period of intravenously administered compound (1 mg/kg) in rat no.4 belonging to phenotype PM (poor metabolizer); conditions: in vivo, iv, read-out: T1/2 beta (converted); summary of the method: as §1
[31] = Maximum time of retention of orally administered compound (30 mg/kg) in rat no.5 belonging to phenotype PM (poor metabolizer); conditions: in vivo, po; summary of the method: as §2
[32] = Maximum time of retention of orally administered compound (30 mg/kg) in rat no.6 belonging to phenotype EM (extensive metabolizer); conditions: in vivo, po; summary of the method: as §2
[33] = Maximum time of retention of orally administered compound (30 mg/kg) in rat no.7 belonging to phenotype PM (poor metabolizer); conditions: in vivo, po; summary of the method: as §2
[34] = Pharmacokinetic parameter (AUC) was determined after administering 30 mg/kg of compound orally in rat no.5 belonging to phenotype PM (poor metabolizer); parameters: dose 30 mg/kg, route oral; conditions: in vivo, po; summary of the method: as §2
[35] = Plasma clearance was determined after administering 1 mg/kg of compound intravenously in rat no.10 belonging to the phenotype […] (poor metaboliser); parameters: dose 1 mg/kg, route intravenous; conditions: iv
Summary of the method: (§3)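 Male Sprague–Dawley rats (n = 4) were first phenotyped by a 3 mg/kg oral dose. Plasma taken at 30 min was run on HPLC, and a metabolite peak present marked EM, absent marked PM. After a 1-week washout, each phenotype (n = 2) received 1 mg/kg intravenously. Plasma concentration was determined by HPLC.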

[36] = Plasma clearance was determined after administering 1 mg/kg of compound intravenously in rat no.11 belonging to the phenotype […] (poor metaboliser); parameters: dose 1 mg/kg, route intravenous; conditions: iv; summary of the method: as §3
[37] = Plasma clearance was determined after administering 1 mg/kg of compound intravenously in rat no.8 belonging to the phenotype EM (extensive metaboliser); parameters: dose 1 mg/kg, route intravenous; conditions: iv; summary of the method: as §3
[38] = Plasma clearance was determined after administering 1 mg/kg of compound intravenously in rat no.9 belonging to the phenotype EM (extensive metaboliser); parameters: dose 1 mg/kg, route intravenous; conditions: iv; summary of the method: as §3
[39] = Volume of distribution at steady state was determined after administering 1 mg/kg of compound intravenously in rat no.11 belonging to the phenotype EM (poor metaboliser); parameters: dose 1 mg/kg, route intravenous; conditions: in vivo, iv, read-out: Vdss; summary of the method: as §3
[40] = Volume of distribution at steady state was determined after administering 1 mg/kg of compound intravenously in rat no.8 belonging to the phenotype EM (extensive metaboliser); parameters: dose 1 mg/kg, route intravenous; conditions: in vivo, iv, read-out: Vdss; summary of the method: as §3
[41] = Volume of distribution at steady state was determined after administering 1 mg/kg of compound intravenously in rat no.9 belonging to the phenotype EM (extensive metaboliser); parameters: dose 1 mg/kg, route intravenous; conditions: in vivo, iv, read-out: Vdss; summary of the method: as §3
[42] = Half-life period of intravenously administered compound (1 mg/kg) in rat no.10 belonging to the phenotype […] (poor metaboliser); conditions: in vivo, iv; summary of the method: as §3
[43] = Half-life period of intravenously administered compound (1 mg/kg) in rat no.11 belonging to the phenotype […] (poor metaboliser); conditions: in vivo, iv; summary of the method: as §3
[44] = Half-life period of intravenously administered compound (1 mg/kg) in rat no.8 belonging to the phenotype EM (extensive metaboliser); conditions: in vivo, iv; summary of the method: as §3
[45] = Half-life period of intravenously administered compound (1 mg/kg) in rat no.9 belonging to the phenotype EM (extensive metaboliser); conditions: in vivo, iv; summary of the method: as §3
[46] = Pharmacokinetic parameter (AUC) was determined after administering 1 mg/kg of compound intravenously in rat no.10 belonging to the phenotype […] (poor metaboliser); parameters: dose 1 mg/kg, route intravenous; conditions: in vivo, iv; summary of the method: as §3
[47] = Pharmacokinetic parameter (AUC) was determined after administering 1 mg/kg of compound intravenously in rat no.11 belonging to the phenotype […] (poor metaboliser); parameters: dose 1 mg/kg, route intravenous; conditions: in vivo, iv; summary of the method: as §3
[48] = Pharmacokinetic parameter (AUC) was determined after administering 1 mg/kg of compound intravenously in rat no.8 belonging to the phenotype EM (extensive metaboliser); parameters: dose 1 mg/kg, route intravenous; conditions: in vivo, iv; summary of the method: as §3
[49] = Pharmacokinetic parameter (AUC) was determined after administering 1 mg/kg of compound intravenously in rat no.9 belonging to the phenotype EM (extensive metaboliser); parameters: dose 1 mg/kg, route intravenous; conditions: in vivo, iv; summary of the method: as §3
[50] = Volume of distribution at steady state was determined after administering 1 mg/kg of compound intravenously in rat no.10 belonging to the phenotype […] (poor metaboliser); parameters: dose 1 mg/kg, route intravenous; conditions: in vivo, iv, read-out: Vdss; summary of the method: as §3
[51] = read-out: T1/2 alpha (converted)
[52] = read-out: T1/2 beta (converted)

AUC [1]: 2420 ng·h/mL
clearance [2]: 5.82 mL/min/kg
clearance [3]: 6.73 mL/min/kg
clearance [4]: 6.88 mL/min/kg
clearance [5]: 0.707 mL/min/kg
MRT [6]: 514 min
MRT [7]: 235 min
MRT [8]: 382 min
MRT [9]: 39 min
MRT [10]: 23.4 min
MRT [11]: 21 min
MRT [12]: 252 min
Vd [13]: 0.22 L/kg
Vd [14]: 0.16 L/kg
Vd [15]: 0.15 L/kg
Vd [16]: 0.18 L/kg
half-life [17]: 58.2 min
Cmax [18]: 50700 ng/mL
Cmax [19]: 5220 ng/mL
half-life [20]: 315 min
half-life [21]: 152 min
half-life [22]: 204 min
Cmax [23]: 35200 ng/mL
AUC [24]: 2870 ng·h/mL
AUC [25]: 23600 ng·h/mL
AUC [26]: 26300 ng·h/mL
AUC [27]: 455000 ng·h/mL
half-life [28]: 27 min
half-life [29]: 23.4 min
half-life [30]: 186 min
Tmax [31]: 480 min
Tmax [32]: 120 min
Tmax [33]: 120 min
AUC [34]: 815000 ng·h/mL
Structure (SMILES): COc1cc2ncnc(N3CCN(C(=O)Nc4ccc(C#N)cc4)CC3)c2cc1OC

clearance [35]: 13.1 mL/min/kg
clearance [36]: 17.5 mL/min/kg
clearance [37]: 14.4 mL/min/kg
clearance [38]: 13.2 mL/min/kg
Vd [39]: 0.286 L/kg
Vd [40]: 0.215 L/kg
Vd [41]: 0.252 L/kg
half-life [42, 51]: 1.9 min
half-life [42, 52]: 15.5 min
half-life [43, 51]: 3.58 min
half-life [43, 52]: 13.1 min
half-life [44, 51]: 2.69 min
half-life [44, 52]: 13.8 min
half-life [45, 51]: 2.99 min
half-life [45, 52]: 15.7 min
AUC [46]: 1280 ng·h/mL
AUC [47]: 950 ng·h/mL
AUC [48]: 1160 ng·h/mL
AUC [49]: 1260 ng·h/mL
Vd [50]: 0.232 L/kg
Structure (SMILES): COCCOc1cc2c(N3CCN(C(=O)Nc4ccc(C#N)cc4)CC3)ncnc2cc1OC
